# Screening data from PubChem.
# S100A4 MyoIIA = inhibitors of human S100A4 binding to myosin IIA peptide; hit rate 0.14% among 360,000; AID 652163; S100A4/TAMRA-MyoIIA peptide fluorescence polarization; inhibition, % at 10.7 µM;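 active = mean inhibition of at least 70% across replicates, with every replicate also reaching that level; inconclusive = mean inhibition reaches 70% but some replicates fall short; inactive = mean inhibition below 70%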
# Target sequence (P26447 whole entry, looked up): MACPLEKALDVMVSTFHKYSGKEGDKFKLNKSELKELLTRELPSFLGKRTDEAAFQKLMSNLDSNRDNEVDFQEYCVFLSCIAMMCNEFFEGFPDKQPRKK
#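 Test system: S100A4 monomer protein; Medium: HEPES pH 7.2 with CaCl2, KCl, NaCl, DTT, Triton; Probe or stimulus: TAMRA-labelled myosin IIA heavy-chain peptide probe, 5 nM; Doses: one dose per compound; Times: polarization read 5 min after assay mix addition, stable 5–60 min; Benchmarks: neutral control DMSO, positive control TFP.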
# RAD52 anneal inh = inhibitors of human RAD52 DNA annealing. recombinant RAD52 DNA annealing, FRET fluorescence. hit rate 0.46% among 360,000. P43351. AID 651710. inhibition, % at 18.7 µM;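 active = every replicate showing at least 50% inhibition; inconclusive = mean inhibition at least 50% but not in every replicate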
# RAD54 inh = inhibitors of human RAD54 branch migration | Q92698 | RAD54 Holliday junction branch migration, FAM/BHQ fluorescence | inhibition, % at 10.4 µM | hit rate 0.14% among 360,000;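 active = mean normalized replicate activity at least 40 and at least half of replicates scoring 40 or more; inconclusive = only one of the two criteria met; inactive = mean below 40 and under half of replicates reaching 40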;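 note: 0% = median of neutral control wells and 100% = median of positive control wells; inhibitors cause a drop in the FAM fluorescence signal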
# MLL AF4-AF9 inh = blocks AF4 peptide binding to human AF9 | P42568 | AlphaScreen, biotin-AF4 peptide binding to FLAG-AF9 | inhibition, % at 10 µM | hit rate 0.47% among 350,000;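 active = every replicate reaching a set inhibition limit, whatever the replicate mean, cut at about 25% in these data; inconclusive = mean inhibition reaches that limit but some replicates miss it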;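 note: 0% = plate neutral control median and 100% = total signal loss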
# Target sequence (P42568 whole entry, looked up): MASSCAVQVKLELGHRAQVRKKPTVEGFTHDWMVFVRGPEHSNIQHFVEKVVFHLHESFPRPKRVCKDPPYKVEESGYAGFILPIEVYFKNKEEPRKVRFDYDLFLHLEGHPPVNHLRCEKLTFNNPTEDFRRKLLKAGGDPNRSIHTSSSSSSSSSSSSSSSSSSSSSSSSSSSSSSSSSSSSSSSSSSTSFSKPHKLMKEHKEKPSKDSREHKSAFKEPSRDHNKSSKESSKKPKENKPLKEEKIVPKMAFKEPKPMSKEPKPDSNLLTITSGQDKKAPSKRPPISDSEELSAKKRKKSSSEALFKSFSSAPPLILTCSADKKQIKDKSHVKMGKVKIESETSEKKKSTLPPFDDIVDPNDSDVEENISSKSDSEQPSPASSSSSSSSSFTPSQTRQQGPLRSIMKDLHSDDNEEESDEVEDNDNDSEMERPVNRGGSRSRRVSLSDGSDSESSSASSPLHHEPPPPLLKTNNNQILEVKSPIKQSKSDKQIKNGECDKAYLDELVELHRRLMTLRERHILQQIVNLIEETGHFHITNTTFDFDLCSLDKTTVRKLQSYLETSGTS
# dFosB activator = mouse delta FosB homodimer activation | P13346 | purified delta FosB, TAMRA-CDK5 oligo fluorescence polarization; percent of positive-control signal above neutral wells | activation, % at 25 µM | hit rate 0.99% among 340,000 | AID 493131;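 active = mean activation above about 17%, with every replicate also reaching it, limit read from the data, passing the limit was not always enough; inconclusive = only one of the two conditions met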
# Numbers without * were called inactive; ? = inconclusive; · = no result given; ! = a repeat was not active. Shown are actives, neighbours in structure and some others; about 1.5% of the full set was active somewhere.
SMILES,S100A4 MyoIIA,RAD52 anneal inh,RAD54 inh,MLL AF4-AF9 inh,dFosB activator
Cc1ccc(S(=O)(=O)Nc2cccc3c2O[C@H](CN(C)S(=O)(=O)c2cn(C)cn2)[C@@H](C)CN([C@H](C)CO)C3=O)cc1,-13.1,-2.9,13.4,-9.7,·
C[C@@H]1CN([C@H](C)CO)C(=O)c2c(c3ccccc3n2C)-c2ccccc2CO[C@H]1CN(C)S(=O)(=O)c1ccccc1,131.4*,14.6,-1.7,0.6,·
CC1C(=NO)C(C)C(c2ccc(N(C)C)cc2)NC1c1ccc(N(C)C)cc1 (stereo unspecified),-11.2,-3.6,3.7,43.1*,-5.0
CCCC#Cc1ccc([C@@H]2[C@H]3CN(C(=O)Nc4ccc(F)cc4)CC(=O)N3[C@H]2CO)cc1,-10.1,3.7,·,3.5,·
O=C(CN(Cc1ccccc1)C(=O)CCC(=O)Nc1nccs1)NCc1ccccc1,-0.1,-12.3,·,43.2*,-1.3
O=c1cc(-c2ccc(O)c(-c3c(O)cc(O)c4c(=O)cc(-c5ccc(O)cc5)oc34)c2)oc2cc(O)cc(O)c12,2.1,-3.6,1.3,1.5,18.0*
CCCNC(=O)N1CC2(CN(Cc3cccc(F)c3)C2)c2c([nH]c3cc(OC)ccc23)[C@H]1CO,9.0,13.2,·,25.9*,·
COc1ccc(NC(=O)CSc2nc3n[nH]c(C)c3c(=N)n2-c2ccc(Cl)c(C)c2)cc1OC,·,·,2.2,·,44.2*
C[C@H](CO)N1C[C@H](C)[C@H](CN(C)C(=O)NC2CCCCC2)Oc2ccc(NC(=O)CCC(F)(F)F)cc2CC1=O,-1.0,-2.4,0.3,-0.5,·
CCOc1ccc(N(CC(=O)N2CCc3ccccc32)S(=O)(=O)c2c(C)noc2C)cc1,4.5,-15.6,9.1,-0.4,-1.2
Cc1cc2cc(CNS(=O)(=O)c3ccc4ccccc4c3)ccc2n1C,61.1,-3.4,3.8,2.4,12.0
O=C(c1ccc([N+](=O)[O-])cc1)N(c1ccccn1)c1ccccn1,-6.4,3.6,·,-1.1,2.7
COc1ccc(NC(=O)N(C)C[C@@H]2OCCCC[C@@H](C)Oc3ccc(NS(=O)(=O)c4ccccc4)cc3C(=O)N([C@H](C)CO)C[C@@H]2C)cc1,-8.7,84.7*,2.5,-0.7,·
Cc1cc(C)c(S(=O)(=O)NCc2ccc3c(c2)cc(C)n3C)c(C)c1,82.9*,-4.5,-0.2,0.7,-11.0
Cc1ccc(-c2ccc([C@@H]3[C@H](CO)N4CCCCN(S(=O)(=O)c5cccc(C)c5)C[C@@H]34)cc2)cc1,-0.4,68.9*,0.3,-7.2,·
CO[C@H]1CN(C)C(=O)c2ccc(NC(=O)C3CCOCC3)cc2OC[C@@H](C)NC[C@H]1C,-7.6,-10.5,-0.6,-2.1,·
O=C(C[C@H]1CC[C@@H]2[C@H](COC[C@@H](O)CN2C(=O)Cc2ccccc2)O1)NC1CCCC1,89.6*,-2.5,0.1,1.0,·
COc1ccc(C2c3[nH]c4ccccc4c3CCN2Cc2cccn2-c2ncccn2)cc1C (stereo unspecified),-3.1,-12.0,-0.7,30.6*,32.2*
Cc1noc(C)c1NC(=O)N(C)C[C@@H]1Oc2cc(C#CCC3CCCC3)ccc2S(=O)(=O)N([C@@H](C)CO)C[C@@H]1C,-6.3,21.1,-2.0,28.7*,·
Cc1ccc(S(=O)(=O)NCC[C@@H]2CC[C@@H](NC(=O)C3CCOCC3)[C@H](CO)O2)cc1,98.6*,4.8,-11.7,-0.4,·
C=CC(=O)Nc1cccc(Oc2ccnc(Nc3ccc(N4CCN(C)CC4)cc3)n2)c1,2.5,93.0*,?,70.1*,65.5*
COc1ccc2ccc3cccc[n+]3c2c1,-2.6,9.9,50.5*,-1.8,4.5
CCn1c(C)c(C)c2cc(C(=O)N3CCc4ccccc4C3)ccc21,-8.2,-38.9,4.2,7.5,18.6*
Cc1ccc(NC(=O)Nc2cnccn2)cc1Cl,2.7,-3.6,·,-1.6,11.2
CCOC(=O)c1c(C)[nH]c(C)c1C(=O)COC(=O)c1cccc(C)c1O,·,·,-5.3,·,-2.8
SMILES,S100A4 MyoIIA,RAD52 anneal inh,RAD54 inh,MLL AF4-AF9 inh,dFosB activator
Cc1noc(C)c1S(=O)(=O)Nc1ccc2c(c1)C(=O)N([C@@H](C)CO)C[C@@H](C)[C@@H](CN(C)S(=O)(=O)c1ccc(Cl)cc1)OCCCC[C@H](C)O2,-29.1,-39.7,1.2,3.8,·
O=C(C[C@@H]1CC[C@H]2[C@@H](COC[C@@H](O)CN2S(=O)(=O)c2ccc(Cl)cc2)O1)NCC1CCCCC1,3.4,42.0,-4.0,33.6*,·
C[C@H](O)C#Cc1ccc([C@H]2[C@@H](CO)N3CCCCN(CC4CCOCC4)C[C@@H]23)cc1,-7.6,-6.3,-5.2,3.1,·
CCCc1cn(CC[C@@H]2CC[C@H](NC(=O)C3CCCC3)[C@H](CO)O2)nn1,116.1*,-2.6,-19.5,-2.6,·
CC(=O)N1CCN(c2ccc(NC(=O)C(c3ccccc3)c3ccccc3)cc2)CC1,-5.0,-3.7,-1.0,7.8,-13.2
COc1ccc(CC(=O)Nc2cccc(-c3ccc4nncn4n3)c2)cc1OC,1.1,-12.0,·,-5.0,63.5*
COc1cccc(/C=C/C(=O)c2ccc(NC3=NCCCS3)cc2)c1,12.8,31.8,·,8.5,3.3
C#CCOCCOCCOCCNc1nc(N2CCN(C(=O)[C@H]([C@@H](C)CC)n3cc(CCCN=C(N)N)nn3)CC2)nc(N2CCN(C(=O)[C@H](Cc3ccc(O)cc3)n3cc(CCO)nn3)CC2)n1,-4.2,8.2,-10.5,30.9*,15.1
Cc1cc(C(=O)Nc2cccc3c2O[C@@H](CN(C)C(=O)Nc2cccc4ccccc24)[C@H](C)CN([C@H](C)CO)C3=O)n(C)n1,5.0,4.3,-0.1,-1.5,·
Cc1cc2ccccc2cc1CN1CCOCC1,·,·,-5.6,·,2.1
C[C@@H]1CCCCO[C@@H](CN(C)S(=O)(=O)c2cccs2)[C@@H](C)CN([C@H](C)CO)C(=O)c2cc(NS(=O)(=O)c3cn(C)cn3)ccc2O1,0.3,46.6,-5.2,-2.4,·
C[C@@H]1CCCCO[C@H](CN(C)C(=O)CCCN(C)C)[C@H](C)CN([C@@H](C)CO)C(=O)c2cc(NC(=O)Nc3ccc(F)cc3)ccc2O1,0.8,26.1,14.9,-4.8,·
C[C@H]1CN([C@@H](C)CO)C(=O)c2cc(-c3ccc(F)cc3)cnc2O[C@@H]1CN(C)C(=O)C1CCC1,0.7,11.9,-4.1,-3.0,·
CCCNC(=O)C[C@@H]1CC[C@@H]2[C@H](COc3ccc(NC(=O)CCC)cc3C(=O)N2C)O1,-2.3,14.3,5.9,2.5,·
O=C(C[C@@H]1C[C@H]2c3cc(NC(=O)NC4CCCC4)ccc3O[C@H]2[C@H](CO)O1)NCCc1ccccc1,111.1*,-12.9,4.0,0.8,·
CCOc1ccc(CC(=O)Nc2cccc(-c3ccc4nnc(C)n4n3)c2)cc1,-1.9,-0.8,-1.3,2.2,89.2*
CC(=O)N(C)C[C@H]1Oc2cc(C#CC(C)(C)O)ccc2S(=O)(=O)N([C@H](C)CO)C[C@H]1C,-27.3,-7.7,6.8,-2.0,·
CNC[C@@H]1Oc2c(NC(=O)Nc3ccc(C(F)(F)F)cc3)cccc2C(=O)N([C@H](C)CO)C[C@H]1C,-1.6,8.1,-5.5,1.2,·
Cn1nc(-c2ccc(Cl)cc2)c2cc(C(=O)NCCCN3CCCC3)sc21,-7.2,46.5,44.7,2.3,-35.5
O=C(CCCCn1c(=O)c2ccccc2n(CC(=O)Nc2ccc(F)cc2)c1=O)NCc1ccco1,·,·,3.0,·,1.4
CCCCNC(=S)N(C)/N=C/c1ccc(OCC(=O)Nc2c(C)cc(C)cc2C)c(OC)c1,-3.0,-9.0,·,2.3,-0.4
CC(C)NC(=O)Nc1ccc2c(c1)C(=O)N([C@@H](C)CO)C[C@H](C)[C@@H](CN(C)S(=O)(=O)c1cccs1)OCCCC[C@@H](C)O2,6.7,-1.5,-6.3,0.3,·
